STK33 inh = human STK33 kinase inhibition | Q9BYT3 | purified STK33, MBP phosphorylation, ADP-Glo luminescence | inhibition, % at 10 µM | hit rate 0.073% among 320,000 | AID 2661;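 active = inhibition at or above 25%, using the most active replicate where run in duplicate; inactive = inhibition below 25%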
GSK3beta inhib = blocks human GSK3beta kinase activity; GST-GSK3beta kinase, ADP-Glo luminescence, 60 min; stronger effect = lower value; activity score (negative = inhibition), % at 10 µM; hit rate 0.038% among 300,000; AID 2097;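 active = more than half of replicate wells score below -50%, meaning over 50% inhibition versus plate controls; inconclusive = some replicates but at most half score below -50%; inactive = no replicate scores below -50%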
Target sequence (P49841 whole entry, looked up): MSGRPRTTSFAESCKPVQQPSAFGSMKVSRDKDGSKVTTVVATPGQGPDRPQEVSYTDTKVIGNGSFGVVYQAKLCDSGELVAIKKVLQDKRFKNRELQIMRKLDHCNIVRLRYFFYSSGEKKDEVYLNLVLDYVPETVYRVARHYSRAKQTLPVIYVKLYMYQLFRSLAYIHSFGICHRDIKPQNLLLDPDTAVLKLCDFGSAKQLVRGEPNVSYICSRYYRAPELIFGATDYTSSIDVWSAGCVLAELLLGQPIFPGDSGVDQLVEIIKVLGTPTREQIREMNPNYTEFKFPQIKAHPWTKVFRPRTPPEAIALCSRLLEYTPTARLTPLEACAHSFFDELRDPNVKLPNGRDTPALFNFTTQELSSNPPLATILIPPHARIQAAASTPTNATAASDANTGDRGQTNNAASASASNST
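test system = GST-tagged human GSK3beta kinase, cell-free | reagent = 25 µM ATP with peptide substrate | dosing = one dose of 10 µM per compound | schedule = 60 min reaction, RT | detection = luminescent ADP-Glo measurement of ADP formed | control set = DMSO neutral wells and GW8510 at 20 µM as positive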
procasp3 activ = activators of human procaspase-3; P42574; recombinant procaspase-3 D3A, Ac-DEVD-pNA absorbance 405 nm; hit rate 0.11% among 330,000; activation, % at 8.5 µM;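 active = activation above the mean of all tested compounds plus 3 SD, cut at about 21% in these data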
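Evaluation: percent activation relative to control range; Material: Procaspase-3 D3A mutant, all three cleavage aspartates alanine; Compound: single dose, 8.5 µM nominal compound, 0.8% DMSO; Replication: one well per compound; Signal: absorbance at 405 nm, 0 and 120 min; Schedule: 1 h preincubation plus 2 h reaction at 25 °C.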
GSK3A inh = inhibitors of human GSK-3 alpha kinase | ADP-Glo luminescence, 60 min | AID 2650 | P49840 | hit rate 0.1% among 320,000 | inhibition, % at 10 µM;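 active = more than half of replicates show inhibition above 20%; inconclusive = some but at most half of replicates above 20% inhibition; inactive = no replicate shows inhibition above 20%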;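 also: GST-tagged GSK-3 alpha with peptide substrate and 25 µM ATP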
A1 inh = inhibitors of the anti-apoptotic protein A1, read as caspase activation | MEF A1-2A-BIM cells, Caspase-Glo 3/7 luminescence, 3 h; percent of clofoctol response, vehicle zero | caspase activation, % (no concentration beside the values) | hit rate 0.066% among 330,000 | AID 2462;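 active = over half of replicate activation scores above 10%, or exactly half above 10 with the replicate mean above 10; inconclusive = replicate mean below 10 yet half the replicates above 10; inactive = over half of replicates below 10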
proCasp7 act = activates human procaspase-7, counter-screen for procaspase-3 activators; recombinant procaspase-7, Ac-DEVD-pNA absorbance 405 nm; D23A/D198A/D206A triple mutant, cannot self-cleave; scale: DMSO 0, 5 µM enzyme 100; activation, % at 8.5 µM; hit rate 0.093% among 330,000;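 active = percent activation above the screen-wide mean plus 3 SD, cut at about 25% in these data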
Target sequence (P55210 whole entry D23A/D198A/D206A): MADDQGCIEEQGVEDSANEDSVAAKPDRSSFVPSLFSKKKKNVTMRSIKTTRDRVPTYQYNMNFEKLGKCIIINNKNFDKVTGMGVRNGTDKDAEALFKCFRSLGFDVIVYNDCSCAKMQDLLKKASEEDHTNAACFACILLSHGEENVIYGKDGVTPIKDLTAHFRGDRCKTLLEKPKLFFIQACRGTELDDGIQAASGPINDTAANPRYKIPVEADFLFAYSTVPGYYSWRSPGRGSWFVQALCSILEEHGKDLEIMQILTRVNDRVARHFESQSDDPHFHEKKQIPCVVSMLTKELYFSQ
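buffer or medium = Zinc-free HEPES/NaCl buffer, pH 7.4 | material = Procaspase-7 triple mutant (PC-7 D3A) | input = 2 µM procaspase-7 mutant as dispensed | signal = Epi-absorbance of released pNA at 405 nm, two timepoints | timing = 1 h preincubation, 2 h reaction | replicates = singlicate compound testing | evaluation = % activation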
Large screens that a line does not name were inactive. An excerpt weighted towards active compounds, which were near 0.38% of everything screened.

O=C(CSc1nc(N2CCCCC2)nc(N2CCCCC2)n1)c1ccccc1	STK33 inh 28
Nc1c(C(=O)Nc2ccc(S(=O)(=O)N3CCCC3)cc2)sc2nc3ccc(OC(F)(F)F)cc3cc12	A1 inh 15
CCOC(=O)CS(=O)(=O)c1nc(-c2ccccc2)cc(C(F)(F)F)n1	A1 inh 8.7
O=C(Cn1ncn2c(cc3ccccc32)c1=O)NCCc1cccs1	none
CCN1C(=O)CSc2ccc(C(=O)NC3CCCCC3)cc21	none (no result: GSK3A inh)
CC(=O)Oc1ccc(C(=O)O)cc1OC(C)=O	none
Cc1c(Cl)cccc1NC(=O)Cn1c(CCC(=O)O)ccc1-c1ccccc1	none
Cc1ccc(NC(=O)/C(C#N)=C/c2cn(CC(=O)NCc3ccco3)c3ccccc23)cc1C	A1 inh inconclusive
CN(C)S(=O)(=O)c1cccc(NC(=S)Nc2ccc3cn[nH]c3c2)c1	STK33 inh 48
O=c1c(-c2c(O)cc(O)c3c2O[C@H](c2ccc(O)cc2)CC3)c(-c2ccc(O)cc2)oc2cc(O)cc(O)c12	STK33 inh 25 (no result: GSK3beta inhib)
Cc1ccnc(NC(=O)CCC(=O)N(CC(=O)NCc2ccccc2)Cc2ccccc2)c1	none
Cc1cc2oc3cc(NCCC4CCCN4C)ccc3c(=O)c2cc1C (centres undefined)	none
c1csc(-c2nnsc2-c2nc3ccccc3[nH]2)c1	none
CC(C)(C)c1csc(NC(=O)c2ccc(Cl)s2)n1	none
COC(=O)c1ccc2c(c1)C(C)(C)C(/C=C/c1ccc(OC)c(OC)c1OC)=[N+]2C	none
Cc1ccc(NC(=O)CN(C)C(=O)COc2cccc3ccc(C)nc23)cc1	none (no result: GSK3beta inhib)
COc1ccc2occ(C(=O)c3coc4ccc(O)c(CN(C)C)c34)c2c1	GSK3beta inhib -68.4, GSK3A inh 85.0
CC(C)(C)C1=CC(=O)C(=O)C(C(C)(C)C)=C1	A1 inh 31
C[C@@H]1C=C(C(=O)N2CCOCC2)O[C@H](OCc2ccc(CO)cc2)C1	none
CCC(=O)N(Cc1cc(=O)[nH]c2ccccc12)c1ccccc1	A1 inh inconclusive (no result: GSK3A inh)
CN1CCN(c2ccc(NC(=O)c3ccc(-c4cccc([N+](=O)[O-])c4)o3)cc2)CC1	STK33 inh 36
CCOc1ccc(NC(=O)CC2SC(=O)N(c3ccccc3)C2=O)cc1 (centres undefined)	none
COc1ccc(Cl)cc1NC(=O)NC(C)C	none
COc1cccc(CNc2nc3ccccc3n2CCN2CCCCC2)c1OC	none (no result: GSK3beta inhib)
O=c1cc(-c2ccncc2)oc2ccccc12	GSK3A inh 58.1
Cc1cc(N2CCN(c3ccccc3)CC2)n2c(n1)nc1ccccc12	GSK3A inh 56
COc1cc(CC(CC(=O)O)CC(C)OCc2ccccc2)cc(OC)c1 (centres undefined)	none
O=C(N=Nc1c(O)[nH]c2ccc(Br)cc12)c1cc(-c2cccs2)nc2ccccc12	none (no result: STK33 inh, procasp3 activ, GSK3A inh, A1 inh, proCasp7 act)
COc1ccc2occ(C(=O)c3cccs3)c2c1	GSK3A inh 58.7
CCO[C@H]1c2c(ccc3ccc(=O)oc23)OC(C)(C)[C@H]1O	none (no result: GSK3beta inhib)
CN1CCCC1CCNc1ccc2sc3ccccc3c(=O)c2c1 (centres undefined)	STK33 inh 44
Oc1[nH]c2ccccc2c1C=Nc1ccc2c(c1)OCO2	STK33 inh 26
CCOC(=O)c1ccc(-c2ccc(/C=N/NC(=O)CN(c3cccc(C)c3)S(C)(=O)=O)o2)cc1	A1 inh 17
CCOc1ccccc1/C=N/NC(=O)c1nnn(-c2nonc2N)c1CN1CCCC1	GSK3beta inhib -86, GSK3A inh 109
CC(=O)Nc1nc(-c2cccs2)cs1	none
S=C(NCc1ccccc1)Nc1ccc2cn[nH]c2c1	STK33 inh 26
O=C(c1ccccc1)c1ccc(OCCO)cc1	none
CC(=O)c1cc(-c2ccc(F)cc2)n(CCC(=O)Nc2cc(C)[nH]n2)c1C	GSK3A inh 56
CSC[C@@H]1NC(=S)N(c2ccc(C)cc2)C1=O	A1 inh 23
Nc1nonc1-n1nnc(C(=O)N/N=C/c2ccccc2Cl)c1CN1CCOCC1	GSK3A inh 50
CC(C)NC(=O)Nc1n[nH]c(Nc2ccc(Cl)cc2)n1	GSK3A inh 52
Cc1c(CCC(=O)O)c(=O)oc2cc3occ(C(C)(C)C)c3cc12	none
N#Cc1ccc(C23CC4(C2)[C@H](CN(Cc2ccc(C(F)(F)F)cc2)[C@@H]4c2ccccc2)C3c2ccc(Cl)nc2)cc1 (some centres undefined)	none (no result: STK33 inh, procasp3 activ, GSK3A inh, A1 inh, proCasp7 act)
COc1cc2sc3cc(NCCCN4CCOCC4)ccc3c(=O)c2cc1OC	none (no result: GSK3beta inhib)
Nc1nc(NCC2CCCO2)nc(NCC2CCCO2)c1[N+](=O)[O-] (centres undefined)	GSK3A inh 52
CCN(CC(=O)Nc1ccc2c(c1)OCCO2)C(=O)c1ccc(CS(C)(=O)=O)cc1	none (no result: GSK3beta inhib)
Cc1ccc(NC(=O)c2cccc(C(=O)Nc3ccc(C)cc3C(=O)O)c2)c(C(=O)O)c1	STK33 inh 37
O=C(CN(C(=O)c1csnn1)c1ccc(F)c(Cl)c1)NCc1ccc2c(c1)OCO2	none
N#CC1=C2SCN(Cc3ccccc3)CN2C(=O)CC1c1ccccc1F (centres undefined)	GSK3A inh 61
COc1ccc(Br)cc1/C=C1\Oc2ccccc2NC1=O	none
Cc1c(C(=O)OCC(=O)N2CCN(c3ccccc3)CC2)oc2ccccc12	none (no result: GSK3beta inhib)
CCN1C(=O)CC(c2ccccc2)N(C2CCCC2)c2nc(Nc3ccc(C(=O)NC4CCN(C)CC4)cc3OC)ncc21 (centres undefined)	STK33 inh 47 (no result: GSK3beta inhib)
Cc1cccc(CSc2ccc3nnc(-c4cccs4)n3n2)c1	none (no result: GSK3A inh)
Cc1c(/C=C/C(=O)c2ccc(O)cc2)cnn1C	STK33 inh 29
O=C1NC(=O)/C(=C/c2ccc(O)cc2)S1	STK33 inh 33
CCc1ccc(NC(=S)Nc2ccc3cn[nH]c3c2)cc1	STK33 inh 31
c1cc2[nH]snc2c2nc(C3CC3)nc12	GSK3A inh 54
S=C(Nc1ccc(Cl)cc1)Nc1ccc2cn[nH]c2c1	none
COc1ccc(-c2csc(NC(=O)CSc3nnc(Nc4ccccc4C)s3)n2)cc1	none
Nc1nonc1-n1nnc(C(=O)N/N=C/c2cccc(Cl)c2Cl)c1CN1CCCC1	none (no result: GSK3beta inhib)
CN1CCN(c2ccc(NC(=O)c3ccc(-c4ccc(Cl)cc4)o3)cc2)CC1	none
CC(C)Cn1c(O)c(/C=C2\C=NN=C2c2ccccc2)sc1=S	A1 inh 18 (no result: STK33 inh, GSK3A inh)

From PubChem BioAssay
